How the values were obtained:
Conditions in all cases: in vivo
Rattus norvegicus [1] = experiment: The biodistribution of the [125I]-labeled compound in rats after intravenous injection was evaluated in adrenal at 0.25 hrs; value ranges from 0.97-1.66 (ID.kg/g); format: ADME, organism-based
How it was run: (§1)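 Male Sprague-Dawley rats (250–300 g) under ether anesthesia received 10–15 μCi of NCA radioiodinated (125I) tracer iv in 0.1 mL saline. Groups of 3 were killed at 0.25, 1 and 4 h. Blood and tissues were excised, weighed and counted in a γ-well scintillation counter. Values are % injected dose × body mass (kg) per g tissue, given as mean with range.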

Rattus norvegicus [2] = experiment: The biodistribution of the [125I]-labeled compound in rats after intravenous injection was evaluated in adrenal at 1.00 hrs; value ranges from 0.61-1.12 (ID.kg/g); format: ADME, organism-based; how it was run: as §1
Rattus norvegicus [3] = experiment: The biodistribution of the [125I]-labeled compound in rats after intravenous injection was evaluated in adrenal at 4.00 hrs; value ranges from 0.39-0.45 (ID.kg/g); format: ADME, organism-based; how it was run: as §1
Rattus norvegicus [4] = experiment: The biodistribution of the [125I]-labeled compound in rats after intravenous injection was evaluated in blood at 0.25 hrs (ID.kg/g); format: ADME, organism-based
How it was run: (§2)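 Male Sprague-Dawley rats (250–300 g) under ether anesthesia were given an iv injection of no-carrier-added 125I-labelled agent (10–15 μCi in 0.1 mL saline). The agent was iodinated with chloramine-T in acetate buffer and purified by C-18 HPLC. Groups of N = 3 were killed at 0.25, 1 and 4 h. Blood and tissues were weighed and γ-counted. Values are % ID·kg/g, mean (range).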

Rattus norvegicus [5] = experiment: The biodistribution of the [125I]-labeled compound in rats after intravenous injection was evaluated in blood at 1.00 hrs (ID.kg/g); format: ADME, organism-based; how it was run: as §2
Rattus norvegicus [6] = experiment: The biodistribution of the [125I]-labeled compound in rats after intravenous injection was evaluated in blood at 4.00 hrs (ID.kg/g); format: ADME, organism-based; how it was run: as §2
Rattus norvegicus [7] = experiment: The biodistribution of the [125I]-labeled compound in rats after intravenous injection was evaluated in thyroid at 1.00 hrs; value ranges from 2.47-2.81 (ID.kg/g); format: ADME, organism-based, Thyroid gland
Rattus norvegicus [8] = experiment: The biodistribution of the [125I]-labeled compound in rats after intravenous injection was evaluated in brain at 0.25 hrs; value ranges from 0.25-0.30 (ID.kg/g); format: ADME, organism-based; how it was run: as §1
Rattus norvegicus [9] = experiment: The biodistribution of the [125I]-labeled compound in rats after intravenous injection was evaluated in heart at 0.25 hrs; value ranges from 0.23-0.28 (ID.kg/g); format: ADME, organism-based; how it was run: as §1
Rattus norvegicus [10] = experiment: The biodistribution of the [125I]-labeled compound in rats after intravenous injection was evaluated in heart at 1.00 hrs; value ranges from 0.16-0.21 (ID.kg/g); format: ADME, organism-based; how it was run: as §1
Rattus norvegicus [11] = experiment: The biodistribution of the [125I]-labeled compound in rats after intravenous injection was evaluated in heart at 4.00 hrs (ID.kg/g); format: ADME, organism-based; how it was run: as §1
Rattus norvegicus [12] = experiment: The biodistribution of the [125I]-labeled compound in rats after intravenous injection was evaluated in lung at 4.00 hrs; value ranges from 0.35-0.36 (ID.kg/g); format: ADME, organism-based; how it was run: as §1
Rattus norvegicus [13] = experiment: The biodistribution of the [125I]-labeled compound in rats after intravenous injection was evaluated in muscle at 0.25 hrs (ID.kg/g); format: ADME, organism-based, Muscle tissue
How it was run: (§3)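 Male Sprague-Dawley rats (250–300 g) under ether anesthesia given iv 0.1 mL saline containing 10–15 μCi of NCA ¹²⁵I-labeled agent (chloramine-T iodination, HPLC-purified). Groups of 3 killed at 0.25, 1 and 4 h. Blood and tissues excised, weighed and γ-counted. Values are mean (range) of % injected dose × body mass (kg) per gram of tissue.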

Rattus norvegicus [14] = experiment: The biodistribution of the [125I]-labeled compound in rats after intravenous injection was evaluated in muscle at 4.00 hrs (ID.kg/g); format: ADME, organism-based, Muscle tissue; how it was run: as §3
Rattus norvegicus [15] = experiment: The biodistribution of the [125I]-labeled compound in rats after intravenous injection was evaluated in thyroid at 4.00 hrs; value ranges from 2.51-3.60 (ID.kg/g); format: ADME, organism-based, Thyroid gland
Rattus norvegicus [16] = experiment: The biodistribution of the [125I]-labeled compound in rats after intravenous injection was evaluated in brain at 4.00 hrs; value ranges from 0.11-0.13 (ID.kg/g); format: ADME, organism-based; how it was run: as §1
Rattus norvegicus [17] = experiment: The biodistribution of the [125I]-labeled compound in rats after intravenous injection was evaluated in thyroid at 0.25 hrs; value ranges from 2.05-2.47 (ID.kg/g); format: ADME, organism-based, Thyroid gland
Rattus norvegicus [18] = experiment: The biodistribution of the [125I]-labeled compound in rats after intravenous injection was evaluated in fat at 0.25 hr (ID. kg/g); format: ADME, organism-based, Adipose tissue; how it was run: as §2
Rattus norvegicus [19] = experiment: The biodistribution of the [125I]-labeled compound in rats after intravenous injection was evaluated in fat at 1.00 hrs (ID.kg/g); format: ADME, organism-based, Adipose tissue; how it was run: as §2
Rattus norvegicus [20] = experiment: The biodistribution of the [125I]-labeled compound in rats after intravenous injection was evaluated in brain at 1.00 hrs; value ranges from 0.21-0.27 (ID.kg/g); format: ADME, organism-based; how it was run: as §1
Rattus norvegicus [21] = experiment: The biodistribution of the [125I]-labeled compound in rats after intravenous injection was evaluated in fat at 4.00 hrs (ID.kg/g); format: ADME, organism-based, Adipose tissue; how it was run: as §2
Rattus norvegicus [22] = experiment: The biodistribution of the [125I]-labeled compound in rats after intravenous injection was evaluated in kidney at 4.00 hrs; value ranges from 0.23-0.24 (ID.kg/g); format: ADME, organism-based; how it was run: as §1
Rattus norvegicus [23] = experiment: The biodistribution of the [125I]-labeled compound in rats after intravenous injection was evaluated in liver at 4.00 hrs; value ranges from 0.19-0.22 (ID.kg/g); format: ADME, organism-based; how it was run: as §1
Rattus norvegicus [24] = experiment: The biodistribution of the [125I]-labeled compound in rats after intravenous injection was evaluated in lung at 0.25 hrs; value ranges from 1.14-1.30 (ID.kg/g); format: ADME, organism-based; how it was run: as §1
Rattus norvegicus [25] = experiment: The biodistribution of the [125I]-labeled compound in rats after intravenous injection was evaluated in lung at 1.00 hrs; value ranges from 0.86-0.96 (ID.kg/g); format: ADME, organism-based; how it was run: as §1
Rattus norvegicus [26] = experiment: The biodistribution of the [125I]-labeled compound in rats after intravenous injection was evaluated in liver at 1.00 hrs; value ranges from 0.30-0.36 (ID.kg/g); format: ADME, organism-based; how it was run: as §1
Rattus norvegicus [27] = experiment: The biodistribution of the [125I]-labeled compound in rats after intravenous injection was evaluated in kidney at 0.25 hr; value ranges from 0.49-0.61 (ID.kg/g); format: ADME, organism-based; how it was run: as §1
Rattus norvegicus [28] = experiment: The biodistribution of the [125I]-labeled compound in rats after intravenous injection was evaluated in kidney at 1.00 hrs; value ranges from 0.43-0.47 (ID.kg/g); format: ADME, organism-based; how it was run: as §1
Rattus norvegicus [29] = experiment: The biodistribution of the [125I]-labeled compound in rats after intravenous injection was evaluated in liver at 0.25 hr; value ranges from 0.32-0.39 (ID.kg/g); format: ADME, organism-based; how it was run: as §1
Rattus norvegicus [30] = experiment: The biodistribution of the [125I]-labeled compound in rats after intravenous injection was evaluated in muscle at 1.00 hrs (ID.kg/g); format: ADME, organism-based, Muscle tissue; how it was run: as §3

In the case of `Ic1ccc(N2CCN(C3CCCCC3)CC2)cc1`, the Biodistribution (Rattus norvegicus [1]) is reported as 1.66%, the Biodistribution (Rattus norvegicus [2]) is reported as 1.12% and the Biodistribution (Rattus norvegicus [3]) is reported as 0.45%. It also gave a Biodistribution (Rattus norvegicus [4]) of 0.01 % ID·kg/g, a Biodistribution (Rattus norvegicus [5]) of 0.01 % ID·kg/g and a Biodistribution (Rattus norvegicus [6]) of 0.01 % ID·kg/g. The Biodistribution (Rattus norvegicus [7]) was 2.81%, the Biodistribution (Rattus norvegicus [8]) was 0.3% and the Biodistribution (Rattus norvegicus [9]) was 0.28%. It also gave a Biodistribution (Rattus norvegicus [10]) of 0.21%, a Biodistribution (Rattus norvegicus [11]) of 0.08% and a Biodistribution (Rattus norvegicus [12]) of 0.36%. For the same compound, the Biodistribution (Rattus norvegicus [13]) was 0.03 % ID·kg/g, the Biodistribution (Rattus norvegicus [14]) was 0.01 %ID·kg/g and the Biodistribution (Rattus norvegicus [15]) was 3.6%. For the same compound, the Biodistribution (Rattus norvegicus [16]) was 0.13%, the Biodistribution (Rattus norvegicus [17]) was 2.47% and the Biodistribution (Rattus norvegicus [18]) was 0.01 % ID·kg/g. For the same compound, the Biodistribution (Rattus norvegicus [19]) was 0.01 % ID·kg/g, the Biodistribution (Rattus norvegicus [20]) was 0.27% and the Biodistribution (Rattus norvegicus [21]) was 0.01%. The Biodistribution (Rattus norvegicus [22]) was 0.24%, the Biodistribution (Rattus norvegicus [23]) was 0.22% and the Biodistribution (Rattus norvegicus [24]) was 1.3%. It also gave a Biodistribution (Rattus norvegicus [25]) of 0.96%, a Biodistribution (Rattus norvegicus [26]) of 0.36% and a Biodistribution (Rattus norvegicus [27]) of 0.61%. It also gave a Biodistribution (Rattus norvegicus [28]) of 0.47%, a Biodistribution (Rattus norvegicus [29]) of 0.39% and a Biodistribution (Rattus norvegicus [30]) of 0.03 %ID·kg/g.

From ChEMBL document CHEMBL1123589, “Phenylpiperazine-based radiopharmaceuticals for brain imaging. 3. Synthesis and evaluation of radioiodinated 1-alkyl-4-phenylpiperazines” (J Med Chem, 1987)
